The values that follow come from ChEMBL document CHEMBL3351477, “A C-14 labeled Py-Im polyamide localizes to a subcutaneous prostate cancer tumor” (Bioorg Med Chem, 2014).

In data set [1] the test system is Tumour. In words: Drug level in human LNCaP cells xenografted NSG mouse tumor at 20 nmol, ip measured up to 1 to 7 days by liquid scintillation counting method. Type of data set: ADME, organism-based, Neoplasm. To be noted: in vivo. In outline: (§1)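 Male NSG mice bearing subcutaneous flank LNCaP xenografts. The graft was 2.5M cells in 200 μL of 1:1 culture medium/matrigel, using cells at or below passage 25 with >90% viability by trypan blue. C-14 labeled compound was given i.p. at 20 nmol per animal 4-8 weeks after engraftment. Mice were euthanized by CO2. Tumor, kidney, liver and lung were excised.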
For orientation: Xenograft models place foreign cells or tissue in a host animal.

Data set [2] has as its system Liver. The data set is described as follows: Drug level in human LNCaP cells xenografted NSG mouse liver at 20 nmol, ip measured up to 1 to 7 days by liquid scintillation counting method. Type of data set: ADME, organism-based. To be noted: in vivo. In outline:
as §1

For data set [3], the system named is Tumour. The data set is described as follows: Drug level in human LNCaP cells xenografted NSG mouse tumor at 20 nmol, ip dosed on days 1, 4 and 7 measured 24 hrs after last dose by liquid scintillation counting method. Type of data set: ADME, organism-based, Neoplasm. To be noted: in vivo, read-out: Drug uptake. The essentials: as §1
Data set [4] relates to Tumour. The data set is described as follows: Drug level in human LNCaP cells xenografted NSG mouse tumor at 20 nmol, ip measured after 24 hrs by liquid scintillation counting method. Type of data set: ADME, organism-based, Neoplasm. To be noted: in vivo. The essentials: as §1
Data set [5] has as its system Tumour. In words: Drug level in human LNCaP cells xenografted NSG mouse tumor at 20 nmol, ip measured after 24 hrs by liquid scintillation counting method relative to liver. It counts as ADME, organism-based. To be noted: in vivo. In outline: as §1
Data set [6] concerns Kidney. In words: Drug level in human LNCaP cells xenografted NSG mouse kidney at 20 nmol, ip measured up to 1 to 7 days by liquid scintillation counting method. Type of data set: ADME, organism-based. To be noted: in vivo. The essentials: as §1
Data set [7] has as its system Kidney. In words: Drug level in human LNCaP cells xenografted NSG mouse kidney at 20 nmol, ip dosed on days 1, 4 and 7 measured 24 hrs after last dose by liquid scintillation counting method relative to single injection dose. It counts as ADME, organism-based. To be noted: in vivo. The essentials:
as §1

The subject of data set [8] is Tumour. The data set is described as follows: Drug level in human LNCaP cells xenografted NSG mouse tumor at 20 nmol, ip dosed on days 1, 4 and 7 measured 24 hrs after last dose by liquid scintillation counting method relative to single injection dose. It counts as ADME, organism-based, Neoplasm. To be noted: in vivo. In outline: as §1
Data set [9] concerns Lung. The data set is described as follows: Drug level in human LNCaP cells xenografted NSG mouse lung at 20 nmol, ip measured after 24 hrs by liquid scintillation counting method. It counts as ADME, organism-based. To be noted: in vivo. In outline: as §1
The subject of data set [10] is Tumour. In words: Drug level in human LNCaP cells xenografted NSG mouse tumor at 20 nmol, ip measured after 4 hrs by liquid scintillation counting method relative to liver. It counts as ADME, organism-based. To be noted: in vivo. The essentials:
as §1

In data set [11] the test system is Tumour. In words: Drug level in human LNCaP cells xenografted NSG mouse tumor at 20 nmol, ip measured after 24 hrs by liquid scintillation counting method relative to other tissues. Type of data set: ADME, organism-based, Neoplasm. To be noted: in vivo. The essentials: as §1
Data set [12] has as its system Liver. The data set is described as follows: Drug level in human LNCaP cells xenografted NSG mouse liver at 20 nmol, ip dosed on days 1, 4 and 7 measured 24 hrs after last dose by liquid scintillation counting method relative to single injection dose. It counts as ADME, organism-based. To be noted: in vivo. The essentials: as §1
For data set [13], the system named is Lung. In words: Drug level in human LNCaP cells xenografted NSG mouse lung at 20 nmol, ip measured up to 1 to 7 days by liquid scintillation counting method. Type of data set: ADME, organism-based. To be noted: in vivo. The essentials:
as §1

Data set [14] relates to Liver. In words: Drug level in human LNCaP cells xenografted NSG mouse liver at 20 nmol, ip measured after 24 hrs by liquid scintillation counting method relative to kidney. It counts as ADME, organism-based. To be noted: in vivo. In outline:
as §1

Data set [15] has as its system Liver. In words: Drug level in human LNCaP cells xenografted NSG mouse liver at 20 nmol, ip measured after 24 hrs by liquid scintillation counting method. To be noted: in vivo. Type of data set: ADME, organism-based. In outline: as §1
The test system of data set [16] is Liver. In words: Drug level in human LNCaP cells xenografted NSG mouse liver at 20 nmol, ip measured after 24 hrs by liquid scintillation counting method relative to lung. Type of data set: ADME, organism-based. To be noted: in vivo. The essentials: as §1
Data set [17] relates to Kidney. The data set is described as follows: Drug level in human LNCaP cells xenografted NSG mouse kidney at 20 nmol, ip measured after 24 hrs by liquid scintillation counting method. It counts as ADME, organism-based. To be noted: in vivo. The essentials:
as §1

For the molecule `CC(=O)N[C@H](CCNC(=O)c1cc(NC(=O)c2cc(NC(=O)c3cc(NC(=O)c4nccn4C)cn3C)cn2C)cn1C)C(=O)Nc1cn(C)c(C(=O)Nc2cc(C(=O)Nc3cc(C(=O)Nc4cc(C(=O)NCCCN(C)CCCN[14C](=O)c5cccc([14C](=O)O)c5)n(C)c4)n(C)c3)n(C)c2)n1`, the Drug uptake in data set [1] is 0.45 mg/kg; in [2] it was 0.27 mg/kg; in [6], 0.05 mg/kg; in [9], 0.12 mg/kg; in [13], 0.06 mg/kg; in data set [15], 1.04 mg/kg. Also, the Drug uptake in [17] turned out to be 0.25 mg/kg. Moreover, the concentration is 2500 nM in data set [3] and 1060 nM in data set [4] (read-out: Drug uptake). In addition, the “fold change (FC)” value in [5] stood at 1.5; in data set [7], 1.8; in data set [8], 2.4; in data set [10] it was 2; in data set [11], 2; in data set [12], 1.8. The “fold change (FC)” value in data set [14] is reported as 4.2; in [16], 8.7.
In the case of `C[14C](=O)N[C@H](CCNC(=O)c1cc(NC(=O)c2cc(NC(=O)c3cc(NC(=O)c4nccn4C)cn3C)cn2C)cn1C)C(=O)Nc1cn(C)c(C(=O)Nc2cc(C(=O)Nc3cc(C(=O)Nc4cc(C(=O)NCCCN(C)CCCNC(=O)c5cccc(C(=O)O)c5)n(C)c4)n(C)c3)n(C)c2)n1`, the Drug uptake result in [4], in data set [9], in [15] and in data set [17] was “Active” each time.
With `CN(CCCNC(=O)c1cc(NC(=O)c2cc(NC(=O)c3cc(NC(=O)c4nc(NC(=O)[C@H](N)CCNC(=O)c5cc(NC(=O)c6cc(NC(=O)c7cc(NC(=O)c8nccn8C)cn7C)cn6C)cn5C)cn4C)cn3C)cn2C)cn1C)CCCN[14C](=O)c1cccc([14C](=O)O)c1`, the Drug uptake entry is “Active” in [4], 0.93 mg/kg in data set [9], “Active” in [15] and “Active” in data set [17].
